Published values gathered from unrelated publications.
Each line is one published result; the experiments were not run side by side.
NEU1: Sialidase-1 (NEU1, Homo sapiens, UniProt Q99519)
P4HB: Protein disulfide-isomerase (P4HB, Homo sapiens, UniProt P07237)
CTSL: Procathepsin L (CTSL, Homo sapiens, UniProt P07711)

The IC50 of `CC(C)(C)CC(=O)N[C@H]1[C@H]([C@H](O)[C@H](O)CO)OC(C(=O)O)=C[C@@H]1O` is reported as 160 µM (NEU1; enzyme activity; inhibitor).
`O=C(O[C@@H]1Cc2c(O)cc(O)cc2O[C@H]1c1ccc(O)c(O)c1)c1cc(O)c(O)c(O)c1` has an IC50 of greater than 20 µM (P4HB; enzyme activity; inhibitor; fluorescence).
`[Cl][Cd][Cl]` has an IC50 of 4.2 µM (Voltage-dependent P/Q-type calcium channel subunit alpha-1A (Homo sapiens, UniProt O00555); ion current; inhibitor; patch clamp).
`O=C(O)c1cc(O)c(O)c(O)c1` gave an IC50 of greater than 500 µM (P4HB; enzyme activity; inhibitor; fluorescence).
For `COCCC(=O)N[C@@H](CCC(N)=O)C(=O)N[C@@H](Cc1ccccc1)C(=O)N[C@@H](CCCNC(=N)N)C(=O)c1nc2ccccc2s1`, the Ki was greater than 10 µM (CTSL; cell-free assay).
`O=C(O)C1=C[C@H](O)[C@@H](n2cc(-c3ccc(-c4ccccc4)cc3)nn2)[C@H]([C@H](O)[C@H](O)CO)O1` has an IC50 of greater than 500 µM (NEU1; enzyme activity; inhibitor).
With `OB1OCc2cc(F)ccc21` the IC50 was 19.6 µM (blaNDM-5 (Escherichia coli, UniProt G3K399); enzyme activity; inhibitor).
`CS(=O)(=O)N[C@@H](CCC(N)=O)C(=O)N[C@@H](Cc1ccccc1)C(=O)N[C@@H](CCCNC(=N)N)C(=O)c1nccs1` gave a Ki of greater than 10 µM (CTSL; cell-free assay).
